# In ChEMBL document CHEMBL1667800, “Synthesis, DNA/RNA affinity and antitumour activity of new aromatic diamidines linked by 3,4-ethylenedioxythiophene” (Eur J Med Chem, 2011):
# The source made the active and inactive calls. The rule behind the calls is not given here.
# How the values were obtained:
# Calf thymus DNA [1] = assay: Binding affinity to calf thymus DNA assessed as DNA CD band at compound over DNA molar ratio of > 0.3 by circular dichroism titration; type: nucleic-acid assay; conditions: Bos taurus
# Method in brief: (§1)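 CD titration of polynucleotide (2.0 × 10^-5 mol dm^-3, as phosphate) with added compound over a range of r = [compound]/[polynucleotide]. Na-cacodylate buffer, pH 7.0, I = 0.05 mol dm^-3, 1 cm quartz cuvette. ct-DNA was sonicated and filtered before use. Changes in the polynucleotide CD band and induced CD bands were followed.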
# Calf thymus DNA [2] = assay: Binding affinity to calf thymus DNA minor groove assessed as DNA CD band at compound over DNA molar ratio of < 0.2 by circular dichroism titration; type: nucleic-acid assay; conditions: Bos taurus; method in brief: as §1
# Nucleic Acid [3] = assay: Binding affinity to ds-RNA assessed as RNA CD band at compound over RNA molar ratio of < 0.2 by circular dichroism titration; type: nucleic-acid assay; method in brief: as §1
# Calf thymus DNA [4] = assay: Binding affinity to calf thymus DNA assessed as melting temperature at compound over DNA molar ratio of 0.1 at pH 7 by thermal denaturation assay; type: nucleic-acid assay; conditions: Bos taurus
# Method in brief: (§2)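 Thermal melting of ds-polynucleotide (ct-DNA or poly A-poly U) alone and with compound at the given r, Na-cacodylate pH 7.0, I = 0.05 mol dm^-3. Absorbance at 260 nm was followed versus temperature, with compound absorbance subtracted and the curve normalized. Tm was taken from the first-derivative maximum or by tangent. ΔTm = Tm(complex) − Tm(free nucleic acid).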
# Calf thymus DNA [5] = assay: Binding affinity to calf thymus DNA assessed as melting temperature at compound over DNA molar ratio of 0.2 at pH 7 by thermal denaturation assay; type: nucleic-acid assay; conditions: Bos taurus; method in brief: as §2
# Calf thymus DNA [6] = assay: Binding affinity to calf thymus DNA assessed as melting temperature at compound over DNA molar ratio of 0.3 at pH 7 by thermal denaturation assay; type: nucleic-acid assay; conditions: Bos taurus; method in brief: as §2
# Nucleic Acid [7] = assay: Binding affinity to polu A-poly U assessed as melting temperature at compound over DNA molar ratio of 0.3 at pH 7 by thermal denaturation assay; type: nucleic-acid assay; method in brief: as §2
# MCF7 = assay: Cytotoxicity against human MCF7 cells after 72 hrs by MTT assay; type: functional; conditions: MCF7, 72 h
# Method in brief: (§3)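 Cells were seeded at 2 × 10^4 cells/mL and attached overnight at 37 °C, 5% CO2. They were then exposed for 72 h to compounds from aqueous stocks (working solutions 10^-3–10^-6 mol dm^-3). MTT was added for 4 h at 37 °C, formazan dissolved in DMSO, and absorbance read at 570 nm. GI50 is the mean ± SD of three independent experiments run in triplicate.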
# NCI-H358 = assay: Cytotoxicity against human NCI-H358 cells after 72 hrs by MTT assay; type: functional; conditions: NCI-H358, 72 h; method in brief: as §3
# Caco-2 = assay: Cytotoxicity against human Caco2 cells after 72 hrs by MTT assay; type: functional; conditions: Caco-2, 72 h; method in brief: as §3
# HEp-2 = assay: Cytotoxicity against human Hep2 cells after 72 hrs by MTT assay; type: functional; conditions: HEp-2, 72 h; method in brief: as §3
# HeLa [8] = assay: Cytotoxicity against human HeLa cells after 72 hrs by MTT assay; type: functional; method in brief: as §3
# AGS = assay: Cytotoxicity against human AGS cells after 72 hrs by MTT assay; type: functional; method in brief: as §3
# MIA PaCa-2 = assay: Cytotoxicity against human MIAPaCa2 cells after 72 hrs by MTT assay; type: functional; conditions: MIA PaCa-2, 72 h; method in brief: as §3
# [9] = Cytotoxicity against MDCK cells after 72 hrs by MTT assay; type: cell-based, Canis lupus familiaris; conditions: dog; method in brief: as §3
# Calf thymus DNA [10] = assay: Binding affinity to calf thymus DNA assessed as hyperchromic effect at compound over DNA molar ratio of 0.2 by UV-Vis spectra; type: nucleic-acid assay; conditions: Bos taurus; in the assay text read “hypochromic effect” for “hyperchromic effect”
# Method in brief: (§4)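 UV-Vis titration of compound (c = 1.97 × 10^-5 mol dm^-3 in the shown example) with ct-DNA. Na-cacodylate buffer, pH 7.0, I = 0.05 mol dm^-3, 1 cm quartz cuvette. Absorbance at the maximum was tracked against c(ct-DNA). Ks and n were obtained by non-linear least-squares Scatchard fitting.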
# Calf thymus DNA [11] = assay: Binding affinity to calf thymus DNA assessed as batochromic effect at compound over DNA molar ratio of 0.2 by UV-Vis spectra; type: nucleic-acid assay; conditions: Bos taurus; method in brief: as §4
# Calf thymus DNA [12] = assay: Binding affinity to calf thymus DNA assessed as batochromic effect at compound over DNA molar ratio of 0.2 by fluorimetric titration; type: nucleic-acid assay; conditions: Bos taurus
# Method in brief: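 Fluorimetric titration of compound (about 1.0 × 10^-6 mol dm^-3) with ct-DNA. Excitation above 360 nm to avoid inner-filter effects. Na-cacodylate buffer, pH 7.0, I = 0.05 mol dm^-3. Emission at the maximum was plotted against c(ct-DNA). Ks and n were obtained by non-linear Scatchard fitting.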
# Calf thymus DNA [13] = assay: Binding affinity to calf thymus DNA assessed as DNA CD band at compound over DNA molar ratio of > 0.2 by circular dichroism titration; type: nucleic-acid assay; conditions: Bos taurus; method in brief: as §1
# HeLa [14] = assay: Induction of cell cycle arrest in human HeLa assessed as accumulation at G0/G1-phase at 5x10'-6 M after 24 hrs by FACS analysis (RVb = 62.2+/-4.4%); type: functional
# HeLa [15] = assay: Induction of cell cycle arrest in human HeLa assessed as accumulation at G0/G1-phase at 5x10'-6 M after 48 hrs by FACS analysis (RVb = 61.2+/-2.3%); type: functional
# HeLa [16] = assay: Induction of cell cycle arrest in human HeLa assessed as accumulation at G0/G1-phase at 5x10'-6 M after 72 hrs by FACS analysis (RVb = 63.4+/-3.2%); type: functional
# HeLa [17] = assay: Induction of cell cycle arrest in human HeLa assessed as accumulation at S-phase at 5x10'-6 M after 24 hrs by FACS analysis (RVb = 27.7+/-4.2%); type: functional
# HeLa [18] = assay: Induction of cell cycle arrest in human HeLa assessed as accumulation at S-phase at 5x10'-6 M after 48 hrs by FACS analysis (RVb = 30.4+/-3.7%); type: functional
# HeLa [19] = assay: Induction of cell cycle arrest in human HeLa assessed as accumulation at S-phase at 5x10'-6 M after 72 hrs by FACS analysis (RVb = 28.8+/-3.2%); type: functional
# HeLa [20] = assay: Induction of cell cycle arrest in human HeLa assessed as accumulation at G2/M-phase at 5x10'-6 M after 24 hrs by FACS analysis (RVb = 10.1+/-3.4%); type: functional
# HeLa [21] = assay: Induction of cell cycle arrest in human HeLa assessed as accumulation at G2/M-phase at 5x10'-6 M after 48 hrs by FACS analysis (RVb = 8.4+/-3.9%); type: functional
# HeLa [22] = assay: Induction of cell cycle arrest in human HeLa assessed as accumulation at G2/M-phase at 5x10'-6 M after 72 hrs by FACS analysis (RVb = 7.8+/-3.1%); type: functional
# HeLa [23] = assay: Induction of cell cycle arrest in human HeLa assessed as accumulation at G0/G1-phase at 1x10'-6 M after 24 hrs by FACS analysis (RVb = 62.2+/-4.4%); type: functional
# HeLa [24] = assay: Induction of cell cycle arrest in human HeLa assessed as accumulation at G0/G1-phase at 1x10'-6 M after 48 hrs by FACS analysis (RVb = 61.2+/-2.3%); type: functional
# HeLa [25] = assay: Induction of cell cycle arrest in human HeLa assessed as accumulation at G0/G1-phase at 1x10'-6 M after 72 hrs by FACS analysis (RVb = 63.4+/-3.2%); type: functional
# HeLa [26] = assay: Induction of cell cycle arrest in human HeLa assessed as accumulation at S-phase at 1x10'-6 M after 24 hrs by FACS analysis (RVb = 27.7+/-4.2%); type: functional
# HeLa [27] = assay: Induction of cell cycle arrest in human HeLa assessed as accumulation at S-phase at 1x10'-6 M after 48 hrs by FACS analysis (RVb = 30.4+/-3.7%); type: functional
# HeLa [28] = assay: Induction of cell cycle arrest in human HeLa assessed as accumulation at S-phase at 1x10'-6 M after 72 hrs by FACS analysis (RVb = 28.8+/-3.2%); type: functional
# HeLa [29] = assay: Induction of cell cycle arrest in human HeLa assessed as accumulation at G2/M-phase at 1x10'-6 M after 24 hrs by FACS analysis (RVb = 10.1+/-3.4%); type: functional
# HeLa [30] = assay: Induction of cell cycle arrest in human HeLa assessed as accumulation at G2/M-phase at 1x10'-6 M after 48 hrs by FACS analysis (RVb = 8.4+/-3.9%); type: functional
# HeLa [31] = assay: Induction of cell cycle arrest in human HeLa assessed as accumulation at G2/M-phase at 1x10'-6 M after 72 hrs by FACS analysis (RVb = 7.8+/-3.1%); type: functional
# Calf thymus DNA [32] = assay: Binding affinity to calf thymus DNA assessed as hyperchromic effect at compound over DNA molar ratio of 0.5 by UV-Vis spectra; type: nucleic-acid assay; conditions: Bos taurus; in the assay text read “hypochromic effect” for “hyperchromic effect”; method in brief: as §4
# Nucleic Acid [33] = assay: Binding affinity to ds-RNA assessed as RNA CD band at compound over RNA molar ratio of > 0.2 by circular dichroism titration; type: nucleic-acid assay; method in brief: as §1
# Calf thymus DNA [34] = assay: Binding affinity to calf thymus DNA assessed as hyperchromic effect at compound over DNA molar ratio of 0.4 by UV-Vis spectra; type: nucleic-acid assay; conditions: Bos taurus; in the assay text read “hypochromic effect” for “hyperchromic effect”; method in brief: as §4
Structure (SMILES),Activity (Calf thymus DNA [1]),Activity (Calf thymus DNA [2]),Activity (Nucleic Acid [3]),ΔTm (Calf thymus DNA [4]),ΔTm (Calf thymus DNA [5]),ΔTm (Calf thymus DNA [6]),ΔTm (Nucleic Acid [7]),GI50 (MCF7),GI50 (NCI-H358),GI50 (Caco-2),GI50 (HEp-2),GI50 (HeLa [8]),GI50 (AGS),GI50 (MIA PaCa-2),GI50 at 72 h [9],Activity (Calf thymus DNA [11]),Activity (Calf thymus DNA [12]),Activity (Calf thymus DNA [32]),further results
c1cc(-c2sc(-c3ccc(C4=NCCCN4)cc3)c3c2OCCO3)ccc1C1=NCCCN1,Active,Active,inactive,11.8 °C,> 16 °C,> 16 °C,8.2 °C,8.4 µM,98.7 µM,101 µM,97.7 µM,97.5 µM,81.7 µM,64.7 µM,82 µM,Active,Active,,Activity (Calf thymus DNA [10]): Active
Cl.Cl.c1cc(-c2sc(-c3ccc(C4=NCCN4)cc3)c3c2OCCO3)ccc1C1=NCCN1,,Active,,10.8 °C,14.3 °C,> 16 °C,17 °C,2.7 µM,4.1 µM,3.1 µM,3 µM,1.5 µM,4.3 µM,9 µM,17 µM,Active,Active,Active,Activity (Calf thymus DNA [13]): Active; Activity (HeLa [14]): 53.3%; Activity (HeLa [15]): 44.2%; Activity (HeLa [16]): 46.4%; Activity (HeLa [17]): 29.1%; Activity (HeLa [18]): 37.3%; Activity (HeLa [19]): 32.5%; Activity (HeLa [20]): 17.6%; Activity (HeLa [21]): 18.5%; Activity (HeLa [22]): 21.1%; Activity (HeLa [23]): 55.4%; Activity (HeLa [24]): 59.6%; Activity (HeLa [25]): 62.2%; Activity (HeLa [26]): 30.2%; Activity (HeLa [27]): 33.1%; Activity (HeLa [28]): 25.9%; Activity (HeLa [29]): 14.4%; Activity (HeLa [30]): 7.3%; Activity (HeLa [31]): 11.9%
N=C(N)c1ccc(-c2sc(-c3ccc(C(=N)N)cc3)c3c2OCCO3)cc1,Active,Active,inactive,12.2 °C,> 16 °C,> 16 °C,12.6 °C,25 µM,33 µM,13 µM,9.3 µM,32.3 µM,116 µM,9.3 µM,7.1 µM,Active,Active,Active,
CC(C)NC(=N)c1ccc(-c2sc(-c3ccc(C(=N)NC(C)C)cc3)c3c2OCCO3)cc1,Active,Active,inactive,8.4 °C,11.1 °C,12.3 °C,5.8 °C,67.5 µM,113 µM,76.5 µM,9 µM,72.3 µM,72.3 µM,13 µM,65.3 µM,Active,Active,,Activity (Nucleic Acid [33]): Active; Activity (Calf thymus DNA [34]): Active
